# Reference: ChEMBL document CHEMBL3808278, “Design, Synthesis, and Biological Evaluation of Imidazo[1,5-a]quinoline as Highly Potent Ligands of Central Benzodiazepine Receptors” (J Med Chem, 2016)
# Activity calls are given as the source filed them. No cut-off for these calls is given here.
# How the values were obtained:
# Mus musculus [1] = experiment: Anxiolytic activity in mouse assessed as increase in time spent in light box at 1 mg/kg, po administered 30 mins before test by light-dark box test; format: functional, organism-based
# Outline: (§1)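 Light-dark box in mice measured time in the light compartment. Compounds were given per os 30 min before testing, and diazepam 1 mg kg-1 subcutaneously as reference. Values are mean ± SEM of at least 10 mice, compared with vehicle-treated animals.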
# [2] = Displacement of [3H]-flumazenil from central-type benzodiazepine receptor in bovine cortical membrane after 90 mins by liquid-phase scintillation beta-counting method; format: cell membranes, Bos taurus
# Outline: (§2)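 Competition binding against radiolabelled antagonist [3H]flumazenil in cortical membranes (bovine; human where listed); Ki reported as mean ± SEM of three independent determinations.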
# Mus musculus [3] = experiment: Neurotoxicity in mouse assessed as effect on neurological and muscular abilities at 10 mg/kg, po after 30 mins by Hole-Board test; format: toxicity, organism-based; details: in vivo, 0.5 h
# Outline: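 Hole-board test 30 min after oral dosing at 10 mg kg-1 counted movements (motor activity) and head inspections (exploratory activity). Values are mean ± SEM of at least 10 mice, compared with vehicle controls.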
# Bos taurus = species on record: Bos taurus; experiment: Selectivity ratio, ratio of Ki for central-type benzodiazepine receptor in bovine cortical membrane to Ki for central-type benzodiazepine receptor in bovine cortical membrane in presence of 50 uM of GABA; format: cell membranes
# Mus musculus [4] = species on record: Mus musculus; experiment: Myorelaxant effect in mouse assessed as effect on motor coordination after 30 mins by rotarad test; format: organism-based; details: in vivo, 0.5 h
# Outline: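 Rota-rod test of motor coordination in mice, with compounds given per os 30 min before testing. Values are mean ± SEM of at least 10 mice.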
# Rattus norvegicus [5] = species on record: Rattus norvegicus; experiment: Antagonist activity at central-type benzodiazepine receptor in Sprague-Dawley rat cerebrocortical synaptoneurosomes assessed as decrease in 36Cl- flow after 10 secs by liquid-phase scintillation beta-counting method
# Mus musculus [6] = experiment: Anxiolytic activity against mouse assessed as increase in time spent in light box at 10 mg/kg, po administered 30 mins before test by light-dark box test; format: functional, organism-based; outline: as §1
# Mus musculus [7] = experiment: Antiamnestic activity in mouse assessed as prevention of scopalamine-induced amnesia at 10 mg/kg, po administered 30 mins before test by passive avoidance test; format: functional, organism-based
# Outline: (§3)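 Passive avoidance in mice: compounds were given per os 30 min before the test, and scopolamine 1.5 mg kg-1 i.p. immediately after the punishment. Read-out was time recorded during the retention session. Values are mean ± SEM of at least 10 mice, compared with vehicle-treated animals.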
# Rattus norvegicus [8] = species on record: Rattus norvegicus; experiment: Inverse agonist activity at central-type benzodiazepine receptor in Sprague-Dawley rat cerebrocortical synaptoneurosomes assessed as decrease in 36Cl- flow after 10 secs by liquid-phase scintillation beta-counting method
# Brain [9] = experiment: Neuroprotective activity against oxygen-glucose deprivation and reoxygenation-induced injury in Sprague-Dawley rat brain cortical slices assessed as maximum recovery in LDH release at 50 uM treated during 90 mins of reperfusion phase measured after 90 mins by spetrophotometric method; format: functional
# Outline: (§4)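 Rat brain cortical slices in ACSF underwent 30 min oxygen/glucose deprivation, then 90 min reoxygenated ACSF (reperfusion). Controls were kept 120 min in ACSF. Compounds (0.1–100 µM) were added only during reperfusion, and LDH release was measured. Data are means ± SEM of at least 4 experiments, analysed by ANOVA with Dunnett post test. The effective concentration is that giving the largest reduction, and recovery is the % reversion at that concentration.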
# Rattus norvegicus [10] = species on record: Rattus norvegicus; experiment: Partial agonist activity at central-type benzodiazepine receptor in Sprague-Dawley rat cerebrocortical synaptoneurosomes assessed as increase in 36Cl- influx after 10 secs by liquid-phase scintillation beta-counting method
# Brain [11] = experiment: Neuroprotective activity against oxygen-glucose deprivation and reoxygenation-induced injury in Sprague-Dawley rat brain cortical slices assessed as maximum recovery in LDH release at 5 uM treated during 90 mins of reperfusion phase measured after 90 mins by spetrophotometric method; format: functional; outline: as §4
# [12] = Displacement of [3H]-flumazenil from central-type benzodiazepine receptor in human cortical membrane after 90 mins by liquid-phase scintillation beta-counting method; format: cell membranes; outline: as §2
# Mus musculus [13] = experiment: Anxiolytic activity in mouse assessed as time spent in light box at 10 mg/kg, po administered 30 mins before test by light-dark box test; format: functional; outline: as §1
# Mus musculus [14] = experiment: Antiamnestic activity in scopolamine induced mouse amnesia model assessed as time spent in light box at 1 mg/kg, po administered 30 mins before test by passive avoidance test; format: functional, organism-based; outline: as §3
# [15] = Binding affinity to rat cortical membrane central-type benzodiazepine receptor measured after 90 mins by liquid-phase scintillation beta-counting method
# Rattus norvegicus [16] = species on record: Rattus norvegicus; experiment: Selectivity ratio, ratio of Ki for central-type benzodiazepine receptor in rat cortical membrane to Ki for central-type benzodiazepine receptor in rat cortical membrane in presence of 50 uM of GABA; format: cell membranes
# Outline: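 GABA ratio is Ki without GABA divided by Ki with 50 µM GABA, from [3H]flumazenil competition binding in cortical membranes. Per the table footnote, ratio values were obtained in rat cortical membranes.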
# Rattus norvegicus [17] = species on record: Rattus norvegicus; experiment: Partial inverse agonist activity at central-type benzodiazepine receptor in Sprague-Dawley rat cerebrocortical synaptoneurosomes assessed as decrease in 36Cl- flow after 10 secs by liquid-phase scintillation beta-counting method
# Homo sapiens = species on record: Homo sapiens; experiment: Selectivity ratio, ratio of Ki for central-type benzodiazepine receptor in human cortical membrane to Ki for central-type benzodiazepine receptor in human cortical membrane in presence of 50 uM of GABA; format: cell membranes
# Mus musculus [18] = experiment: Antiamnestic activity in scopolamine induced mouse amnesia model assessed as time of retention session in light box at 30 mg/kg, po administered 30 mins before test by passive avoidance test (reference value: 44.8 +/- 8.1 secs); format: functional; outline: as §3
SMILES,Ki [2],Ratio Ki (Bos taurus),Antagonist activity (Rattus norvegicus [5]),further results
CCCN(CCC)C(=O)c1c(C)c2c(C(=O)OC(C)(C)C)ncn2c2ccccc12,1 nM,1.1,Active,Activity (Mus musculus [1]): Active; Activity (Mus musculus [3]): Non-toxic; Activity (Mus musculus [4]): Non-toxic; Activity (Mus musculus [6]): Active; Activity (Mus musculus [7]): Active
CCCCN(C)C(=O)c1cc2c(C(=O)OCC)ncn2c2ccccc12,1.9 nM,0.76,–,Activity (Rattus norvegicus [8]): Active; Activity (Mus musculus [3]): Non-toxic; Activity (Mus musculus [4]): Non-toxic; Activity (Mus musculus [6]): Active; Activity (Mus musculus [7]): Active
CN(Cc1ccccc1)C(=O)c1cc2c(C(=O)OC(C)(C)C)ncn2c2ccccc12,14 nM,0.98,Active,–
CCCN(CCC)C(=O)c1c(CC)c2c(C(=O)OCC)ncn2c2ccccc12,2.5 nM,1.5,–,Activity (Mus musculus [3]): Non-toxic; Activity (Mus musculus [4]): Non-toxic; Activity (Brain [9]): 44.3%; Activity (Rattus norvegicus [10]): Active; Activity (Mus musculus [6]): Active; Activity (Mus musculus [7]): Active
CCOC(=O)c1ncn2c1c(CO)c(-c1ccccc1)c1ccccc12,1.8 nM,1.18,–,Activity (Brain [11]): 39.5%; Ki [12]: 2 nM; Activity (Rattus norvegicus [10]): Active
CN(Cc1ccccc1)C(=O)c1ncn2c1cc(-c1ccccc1)c1ccccc12,449 nM,0.92,Active,–
CCCN(CCC)C(=O)c1cc2c(C(=O)OC(C)(C)C)ncn2c2ccccc12,1.2 nM,1.1,Active,–
CCCN(CCC)C(=O)c1c(CC)c2c(C(=O)OC(C)(C)C)ncn2c2ccccc12,5.6 nM,1.4,–,Time (Mus musculus [13]): 172.5 s; Activity (Brain [11]): 44.4%; Activity (Mus musculus [3]): Non-toxic; Activity (Mus musculus [4]): Non-toxic; Activity (Rattus norvegicus [10]): Active; Activity (Mus musculus [14]): Active; Activity (Mus musculus [7]): Active
CCOC(=O)c1ncn2c1c(C)c(C(=O)O)c1ccccc12,105 nM,1.2,–,Activity (Rattus norvegicus [10]): Active
C#Cc1ccc2c(c1)c(C(=O)N(C)Cc1ccccc1)cc1c(C(=O)OCC)ncn12,–,–,Active,Ki [15]: 161 nM; Ratio Ki (Rattus norvegicus [16]): 0.95
CCOC(=O)c1ncn2c1cc(C(=O)N(C)Cc1ccccc1)c1ccccc12,20 nM,0.52,–,Activity (Rattus norvegicus [8]): Active
CCOC(=O)c1ncn2c1CN(C)C(=O)c1cc(F)ccc1-2 [FLUMAZENIL],1.9 nM,1.03,–,Activity (Rattus norvegicus [17]): Active; Ki [12]: 2 nM; Ratio Ki (Homo sapiens): 1.02
CCCN(CCC)C(=O)c1cc2c(C(=O)OCC)ncn2c2ccccc12,0.91 nM,1,Active,–
CN(C)C(=O)c1ncn2c1cc(-c1ccccc1)c1ccccc12,3520 nM,1.44,–,Activity (Rattus norvegicus [10]): Active
CCOC(=O)c1ncn2c1cc(-c1ccccc1)c1ccccc12,42 nM,0.9,Active,–
CCOC(=O)c1ncn2c1c(C(=O)OCC)c(-c1ccccc1)c1ccccc12,2190 nM,0.66,–,Activity (Rattus norvegicus [8]): Active
CCCc1c(C(=O)N(CC)CC)c2ccccc2n2cnc(C(=O)OC(C)(C)C)c12,2870 nM,1.1,–,–
CCOC(=O)c1ncn2c1cc(C(=O)N(C)Cc1ccccc1)c1cc(C#C[Si](C)(C)C)ccc12,–,–,Active,Ki [15]: 510 nM; Ratio Ki (Rattus norvegicus [16]): 0.99
CC(=O)N1Cc2c(C(=O)OC(C)(C)C)ncn2-c2ccccc21,7.3 nM,0.98,Active,Ki [12]: 7.7 nM; Ratio Ki (Homo sapiens): 1.04
CCOC(=O)c1ncn2c1CN(C(C)=O)c1cc(F)ccc1-2,2.2 nM,0.75,–,Activity (Rattus norvegicus [17]): Active; Ki [12]: 2.7 nM; Ratio Ki (Homo sapiens): 0.95; Activity (Rattus norvegicus [10]): Active

SMILES,Ki [2],Ratio Ki (Bos taurus),Antagonist activity (Rattus norvegicus [5]),further results
CCOC(=O)c1ncn2c1cc(C(=O)N(C)C)c1ccccc12,8.2 nM,1.3,–,Activity (Mus musculus [18]): inactive; Activity (Mus musculus [3]): Non-toxic; Activity (Mus musculus [4]): Non-toxic; Activity (Rattus norvegicus [10]): Active; Activity (Mus musculus [6]): Active
CCCc1c(C(=O)N(CC)CC)c2ccccc2n2cnc(C(=O)OCC)c12,169 nM,0.9,–,–
CCOC(=O)c1cc2c(cn1)[nH]c1ccccc12,–,–,–,Activity (Rattus norvegicus [17]): Active
C#CCN(C)C(=O)c1c(C)c2c(C(=O)OCC)ncn2c2ccccc12,1.2 nM,1,Active,–
CCOC(=O)c1ncn2c1cc(C(=O)N(C)Cc1ccccc1)c1cc(F)ccc12,5.7 nM,0.8,–,Activity (Rattus norvegicus [8]): Active
CC(C)(C)OC(=O)c1ncn2c1cc(-c1ccccc1)c1ccccc12,55 nM,0.8,–,Activity (Rattus norvegicus [8]): Active
CCCc1c(C(=O)N(CCC)CCC)c2ccccc2n2cnc(C(=O)OC(C)(C)C)c12,1440 nM,1,Active,–
CCOC(=O)c1ncn2c1cc(C(=O)N1CCN(C)CC1)c1ccccc12,55 nM,1,Active,–
CCOC(=O)Cc1c(-c2ccccc2)c2ccccc2n2cnc(C(=O)OCC)c12,3.8 nM,0.72,–,Activity (Rattus norvegicus [8]): Active
CCOC(=O)c1ncn2c1c(C)c(C(=O)N(C)Cc1ccccc1)c1ccccc12,6.5 nM,1.1,Active,–
CCOC(=O)c1ncn2c1c1c(c3ccccc32)CCC1,18 nM,1.3,–,–
CCOC(=O)c1ncn2c1c(C)c(C(=O)OC(C)(C)C)c1ccccc12,1 nM,1.4,–,Activity (Rattus norvegicus [10]): Active
CC(=O)N1Cc2c(C(=O)OC(C)(C)C)ncn2-c2ccc(F)cc21,1 nM,1,Active,Ki [12]: 2 nM; Ratio Ki (Homo sapiens): 1; Activity (Rattus norvegicus [10]): Active
CN(C)C(=O)c1cc2c(C(=O)OC(C)(C)C)ncn2c2ccccc12,11 nM,1.6,–,Activity (Rattus norvegicus [10]): Active
CCOC(=O)c1ncn2c1cc(C(=O)N(C)Cc1ccccc1)c1cc(Br)ccc12,–,–,Active,Ki [15]: 24 nM; Ratio Ki (Rattus norvegicus [16]): 0.9
CN1C(=O)CN=C(c2ccccc2F)c2cc([N+](=O)[O-])ccc21 [FLUNITRAZEPAM],5.2 nM,1.68,–,Activity (Rattus norvegicus [17]): Active; Ki [12]: 6.4 nM; Ratio Ki (Homo sapiens): 1.61
CCCc1c(C(=O)N(CCC)CCC)c2ccccc2n2cnc(C(=O)OCC)c12,34 nM,1.1,Active,–
Cc1c(-c2ccccc2)c2ccccc2n2cnc(C(=O)OC(C)(C)C)c12,10 nM,1,Active,–
CCOC(=O)c1ncn2c1CN(C(C)=O)c1ccccc1-2,25 nM,0.9,Active,Ki [12]: 33 nM
